# Activity calls are given as the source filed them. The calls are words filed in the database; no cut-off is given here.
# Experiments:
# HT-29 [1] = assay: Induction of apoptosis in human HT-29 cells assessed as necrotic cells at 50 uM after 48 hrs by Annexin-V-FITC/propidium iodide staining based flow cytometry (reference value: 1.6%); format: functional
# [2] = target: Mitogen-activated protein kinase 9 (Homo sapiens, UniProt P45984); assay: Inhibition of full length human JNK2 (M1 to Q382 residues) expressed in mammalian expression system assessed as residual activity at 5 uM by KINOMEscan assay relative to control
# [3] = target: RAC-alpha serine/threonine-protein kinase (Homo sapiens, UniProt P31749); assay: Inhibition of human AKT1 expressed in bacterial expression system assessed as residual activity at 5 uM by KINOMEscan assay relative to control
# [4] = target: Cyclin-dependent kinase 7 (Homo sapiens, UniProt P50613); assay: Binding affinity to full length human CDK7 (M1 to L344 residues) expressed in mammalian expression system by KINOMEscan assay
# [5] = target: 3-phosphoinositide-dependent protein kinase 1 (Homo sapiens, UniProt O15530); assay: Binding affinity to full length human PDPK1 (M1 to Q556 residues) expressed in bacterial expression system by KINOMEscan assay
# SW-620 [6] = assay: Induction of apoptosis in human SW620 cells assessed as increase in apoptotic bodies after 48 hrs by Hoechst 33342 staining based fluorescence microscopic analysis; format: functional, cell-based
# HT-29 [7] = assay: Induction of apoptosis in human HT-29 cells assessed as live cells at 50 uM after 48 hrs by Annexin-V-FITC/propidium iodide staining based flow cytometry (reference value: 93.2%); format: functional
# Activin receptor type-1B = Activin receptor type-1B (Homo sapiens, UniProt P36896); assay: Binding affinity to human ACVR1B (S187 to I505 residues) expressed in bacterial expression system by KINOMEscan assay
# [8] = target: High affinity nerve growth factor receptor (Homo sapiens, UniProt P04629); assay: Inhibition of human TRKA (G475 to G790 residues) expressed in mammalian expression system assessed as residual activity at 5 uM by KINOMEscan assay relative to control
# [9] = target: Serine/threonine-protein kinase pim-2 (Homo sapiens, UniProt Q9P1W9); assay: Binding affinity to human PIM2 (M1 to E291 residues) expressed in bacterial expression system by KINOMEscan assay
# [10] = target: RAF proto-oncogene serine/threonine-protein kinase (Homo sapiens, UniProt P04049); assay: Binding affinity to human RAF1 (I330 to T640 residues) expressed in bacterial expression system by KINOMEscan assay
# [11] = target: Inhibitor of nuclear factor kappa-B kinase subunit beta (Homo sapiens) (UniProt O14920); assay: Inhibition of full length human IKKbeta (M1 to S756 residues) expressed in mammalian expression system assessed as residual activity at 5 uM by KINOMEscan assay relative to control
# SW-620 [12] = assay: Increase in PTEN expression in human SW620 cells after 48 hrs by Western blot analysis; format: functional, cell-based
# How it was run: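 HT29 or SW620 cells were treated at 0, 25, 50 and 75 μM for 48 h and lysed in RIPA with protease and phosphatase inhibitors. Protein was quantified by BCA. 50 μg lysate was run on 8–15% SDS-PAGE and transferred to PVDF. Blocking was 5% BSA/TBST for 2 h; primary antibodies were applied overnight at 4 °C, then HRP secondary 1 h at room temperature.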
# HT-29 [13] = assay: Induction of apoptosis in human HT-29 cells assessed as early apoptotic cells at 25 uM after 48 hrs by Annexin-V-FITC/propidium iodide staining based flow cytometry (reference value: 1%); format: functional
# [14] = target: Serine/threonine-protein kinase ULK2 (Homo sapiens) (UniProt Q8IYT8); assay: Inhibition of human ULK2 (M1 to S301 residues) expressed in mammalian expression system assessed as residual activity at 5 uM by KINOMEscan assay relative to control
# [15] = target: Non-receptor tyrosine-protein kinase TYK2 (Homo sapiens, UniProt P29597); assay: Inhibition of human TYK2 JH1 catalytic domain (V877 to C1187 residues) expressed in mammalian expression system assessed as residual activity at 5 uM by KINOMEscan assay relative to control
# [16] = target: MAP kinase-activated protein kinase 2 (Homo sapiens, UniProt P49137); assay: Inhibition of human MAPKAPK2 (V48 to D345 residues) expressed in bacterial expression system assessed as residual activity at 5 uM by KINOMEscan assay relative to control
# Aurora kinase B = Aurora kinase B (Homo sapiens, UniProt Q96GD4); assay: Binding affinity to human AURKB (D25 to A303 residues) expressed in mammalian expression system by KINOMEscan assay
# [17] = target: Phosphatidylinositol 4,5-bisphosphate 3-kinase catalytic subunit alpha isoform (Homo sapiens, UniProt P42336); assay: Inhibition of human PIK3CA (R108 to N1068 residues) expressed in mammalian expression system assessed as residual activity at 5 uM by KINOMEscan assay relative to control
# HT-29 [18] = assay: Inhibition of colony formation in human HT-29 cells assessed as reduction in number of colonies at 25 to 75 uM treated for 48 hrs followed by compound washout and measured after 14 hrs by crystal violet staining based assay; format: functional, cell-based
# [19] = target: Fibroblast growth factor receptor 3 (Homo sapiens, UniProt P22607); assay: Inhibition of partial length human FGFR3 (R442 to S771 residues) expressed in bacterial expression system assessed as residual activity at 5 uM by KINOMEscan assay relative to control
# HT-29 [20] = assay: Cell cycle arrest in human HT-29 cells assessed as accumulation at S-phase at 25 uM after 48 hrs by propidium iodide staining based flow cytometry (reference value: 37.82%); format: functional
# Sequence of RAC-alpha serine/threonine-protein kinase (P31749 whole entry, the tested form may be a part): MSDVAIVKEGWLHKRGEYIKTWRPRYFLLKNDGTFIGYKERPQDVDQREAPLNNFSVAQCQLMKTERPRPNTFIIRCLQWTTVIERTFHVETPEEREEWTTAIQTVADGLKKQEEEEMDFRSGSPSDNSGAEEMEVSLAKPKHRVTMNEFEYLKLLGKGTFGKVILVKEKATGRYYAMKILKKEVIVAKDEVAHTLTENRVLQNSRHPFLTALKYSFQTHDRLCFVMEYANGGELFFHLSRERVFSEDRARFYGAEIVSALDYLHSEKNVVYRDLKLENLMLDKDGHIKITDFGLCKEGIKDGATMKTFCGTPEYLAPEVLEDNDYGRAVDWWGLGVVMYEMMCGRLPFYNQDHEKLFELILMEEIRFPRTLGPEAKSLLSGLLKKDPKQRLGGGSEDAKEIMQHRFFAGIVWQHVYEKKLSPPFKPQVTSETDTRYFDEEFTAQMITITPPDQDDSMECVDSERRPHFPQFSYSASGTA
# Sequence of RAF proto-oncogene serine/threonine-protein kinase (P04049 whole entry, the tested form may be a part): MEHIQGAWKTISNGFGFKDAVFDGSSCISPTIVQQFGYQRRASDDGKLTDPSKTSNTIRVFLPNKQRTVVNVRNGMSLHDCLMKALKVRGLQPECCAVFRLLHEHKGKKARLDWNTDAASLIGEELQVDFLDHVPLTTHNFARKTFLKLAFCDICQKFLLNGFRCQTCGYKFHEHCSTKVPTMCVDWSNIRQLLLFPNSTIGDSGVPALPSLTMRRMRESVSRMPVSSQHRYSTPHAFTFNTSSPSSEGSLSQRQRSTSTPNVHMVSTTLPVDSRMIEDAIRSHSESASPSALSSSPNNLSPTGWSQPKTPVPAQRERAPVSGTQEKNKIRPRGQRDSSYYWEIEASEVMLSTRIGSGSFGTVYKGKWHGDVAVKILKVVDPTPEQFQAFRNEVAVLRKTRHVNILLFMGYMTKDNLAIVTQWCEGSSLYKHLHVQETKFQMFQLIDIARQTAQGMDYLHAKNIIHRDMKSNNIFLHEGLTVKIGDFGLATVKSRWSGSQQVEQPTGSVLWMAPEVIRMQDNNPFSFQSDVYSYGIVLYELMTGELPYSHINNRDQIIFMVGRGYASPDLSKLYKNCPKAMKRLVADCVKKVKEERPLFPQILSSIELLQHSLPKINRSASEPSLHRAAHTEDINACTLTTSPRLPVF
# Sequence of Non-receptor tyrosine-protein kinase TYK2 (P29597 whole entry, the tested form may be a part): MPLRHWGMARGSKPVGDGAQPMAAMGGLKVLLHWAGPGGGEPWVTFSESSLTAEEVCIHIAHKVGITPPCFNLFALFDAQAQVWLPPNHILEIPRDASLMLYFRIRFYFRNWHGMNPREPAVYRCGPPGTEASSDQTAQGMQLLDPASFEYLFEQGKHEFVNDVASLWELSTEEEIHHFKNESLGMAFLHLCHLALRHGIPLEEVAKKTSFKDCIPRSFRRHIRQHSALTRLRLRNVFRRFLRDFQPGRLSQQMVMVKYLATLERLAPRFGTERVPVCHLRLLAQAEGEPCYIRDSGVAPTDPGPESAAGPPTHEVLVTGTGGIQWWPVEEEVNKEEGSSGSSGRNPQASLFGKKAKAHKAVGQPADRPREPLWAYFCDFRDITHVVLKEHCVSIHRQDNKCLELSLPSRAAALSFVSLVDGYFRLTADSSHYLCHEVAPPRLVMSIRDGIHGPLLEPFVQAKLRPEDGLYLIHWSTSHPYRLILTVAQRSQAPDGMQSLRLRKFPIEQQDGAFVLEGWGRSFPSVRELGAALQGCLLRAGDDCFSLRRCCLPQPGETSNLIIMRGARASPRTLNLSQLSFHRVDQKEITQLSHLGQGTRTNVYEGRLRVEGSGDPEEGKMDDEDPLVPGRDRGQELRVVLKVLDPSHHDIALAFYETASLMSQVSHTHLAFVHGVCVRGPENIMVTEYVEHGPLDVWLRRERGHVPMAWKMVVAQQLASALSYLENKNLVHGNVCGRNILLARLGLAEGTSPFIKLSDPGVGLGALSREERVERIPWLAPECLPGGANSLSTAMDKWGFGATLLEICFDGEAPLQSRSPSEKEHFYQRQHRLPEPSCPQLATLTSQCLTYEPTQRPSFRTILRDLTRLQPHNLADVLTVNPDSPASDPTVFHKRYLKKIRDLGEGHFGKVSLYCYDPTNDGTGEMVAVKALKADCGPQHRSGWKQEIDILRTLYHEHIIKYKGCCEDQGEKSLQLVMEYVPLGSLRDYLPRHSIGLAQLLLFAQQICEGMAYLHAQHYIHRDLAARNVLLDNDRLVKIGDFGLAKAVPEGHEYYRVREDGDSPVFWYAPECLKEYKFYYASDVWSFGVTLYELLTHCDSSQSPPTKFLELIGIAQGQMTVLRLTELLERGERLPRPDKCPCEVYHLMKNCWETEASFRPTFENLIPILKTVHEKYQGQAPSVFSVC
# Sequence of Phosphatidylinositol 4,5-bisphosphate 3-kinase catalytic subunit alpha isoform (P42336 whole entry, the tested form may be a part, canonical isoform): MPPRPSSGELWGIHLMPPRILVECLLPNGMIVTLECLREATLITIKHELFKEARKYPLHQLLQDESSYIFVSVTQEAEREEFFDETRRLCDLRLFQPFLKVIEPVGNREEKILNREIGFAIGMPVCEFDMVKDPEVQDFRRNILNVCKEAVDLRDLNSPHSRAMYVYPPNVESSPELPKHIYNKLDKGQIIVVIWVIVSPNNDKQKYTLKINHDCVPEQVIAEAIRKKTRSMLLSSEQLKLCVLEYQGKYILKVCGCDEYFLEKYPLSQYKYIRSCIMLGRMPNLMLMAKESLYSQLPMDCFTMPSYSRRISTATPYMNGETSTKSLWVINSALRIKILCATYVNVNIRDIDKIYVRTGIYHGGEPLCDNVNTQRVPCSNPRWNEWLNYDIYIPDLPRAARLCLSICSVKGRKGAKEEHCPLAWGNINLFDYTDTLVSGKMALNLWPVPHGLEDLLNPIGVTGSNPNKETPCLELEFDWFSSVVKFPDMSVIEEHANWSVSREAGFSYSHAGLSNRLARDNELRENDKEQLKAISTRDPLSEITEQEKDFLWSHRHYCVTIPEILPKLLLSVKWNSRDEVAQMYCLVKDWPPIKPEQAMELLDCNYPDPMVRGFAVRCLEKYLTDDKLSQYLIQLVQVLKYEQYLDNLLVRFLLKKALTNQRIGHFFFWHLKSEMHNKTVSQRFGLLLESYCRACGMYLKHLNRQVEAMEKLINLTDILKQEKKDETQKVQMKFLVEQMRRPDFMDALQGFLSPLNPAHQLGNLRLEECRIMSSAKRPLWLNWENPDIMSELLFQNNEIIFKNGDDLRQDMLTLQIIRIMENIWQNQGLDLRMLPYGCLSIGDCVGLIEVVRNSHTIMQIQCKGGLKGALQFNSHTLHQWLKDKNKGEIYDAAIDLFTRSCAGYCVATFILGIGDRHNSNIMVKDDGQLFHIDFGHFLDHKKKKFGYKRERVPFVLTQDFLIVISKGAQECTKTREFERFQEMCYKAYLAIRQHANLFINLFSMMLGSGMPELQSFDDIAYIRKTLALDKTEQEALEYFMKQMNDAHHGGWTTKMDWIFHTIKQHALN
# Sequence of 3-phosphoinositide-dependent protein kinase 1 (O15530 whole entry, the tested form may be a part): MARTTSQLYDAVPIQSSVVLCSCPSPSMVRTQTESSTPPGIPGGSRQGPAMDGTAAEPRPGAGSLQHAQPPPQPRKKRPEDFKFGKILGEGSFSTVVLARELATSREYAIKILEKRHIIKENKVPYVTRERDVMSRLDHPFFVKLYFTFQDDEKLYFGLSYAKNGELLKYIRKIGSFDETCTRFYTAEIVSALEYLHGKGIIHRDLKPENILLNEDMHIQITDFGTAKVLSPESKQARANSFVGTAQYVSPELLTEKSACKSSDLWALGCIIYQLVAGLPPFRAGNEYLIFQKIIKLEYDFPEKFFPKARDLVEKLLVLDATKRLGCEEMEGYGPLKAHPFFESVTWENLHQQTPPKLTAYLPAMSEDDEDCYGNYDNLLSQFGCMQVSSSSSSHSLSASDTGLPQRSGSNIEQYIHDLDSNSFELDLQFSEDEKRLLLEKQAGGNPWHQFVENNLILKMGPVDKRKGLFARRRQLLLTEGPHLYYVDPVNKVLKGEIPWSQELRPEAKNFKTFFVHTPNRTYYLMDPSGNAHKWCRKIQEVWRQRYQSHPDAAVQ
# Sequence of Fibroblast growth factor receptor 3 (P22607 23-806 limits assumed): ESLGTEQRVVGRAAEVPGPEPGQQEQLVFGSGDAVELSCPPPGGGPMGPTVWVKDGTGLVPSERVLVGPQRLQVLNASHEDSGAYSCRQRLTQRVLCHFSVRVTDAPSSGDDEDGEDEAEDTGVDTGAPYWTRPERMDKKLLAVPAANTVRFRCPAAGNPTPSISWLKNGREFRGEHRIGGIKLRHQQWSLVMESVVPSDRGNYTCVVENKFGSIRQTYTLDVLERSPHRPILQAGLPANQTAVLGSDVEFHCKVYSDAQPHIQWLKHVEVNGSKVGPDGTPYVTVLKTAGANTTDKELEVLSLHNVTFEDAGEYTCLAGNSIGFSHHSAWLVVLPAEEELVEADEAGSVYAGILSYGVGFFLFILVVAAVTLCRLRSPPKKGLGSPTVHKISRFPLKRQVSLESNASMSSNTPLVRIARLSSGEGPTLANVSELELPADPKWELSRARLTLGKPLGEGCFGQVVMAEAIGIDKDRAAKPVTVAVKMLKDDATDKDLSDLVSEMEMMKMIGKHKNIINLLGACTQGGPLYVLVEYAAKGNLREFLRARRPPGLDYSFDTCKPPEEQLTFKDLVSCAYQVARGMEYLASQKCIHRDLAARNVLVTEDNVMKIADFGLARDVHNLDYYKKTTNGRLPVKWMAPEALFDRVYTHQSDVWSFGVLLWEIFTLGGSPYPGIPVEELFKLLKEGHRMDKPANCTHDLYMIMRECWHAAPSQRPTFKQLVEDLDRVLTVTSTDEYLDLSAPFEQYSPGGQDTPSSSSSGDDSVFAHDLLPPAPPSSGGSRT
# Sequence of Serine/threonine-protein kinase pim-2 (Q9P1W9 whole entry, the tested form may be a part): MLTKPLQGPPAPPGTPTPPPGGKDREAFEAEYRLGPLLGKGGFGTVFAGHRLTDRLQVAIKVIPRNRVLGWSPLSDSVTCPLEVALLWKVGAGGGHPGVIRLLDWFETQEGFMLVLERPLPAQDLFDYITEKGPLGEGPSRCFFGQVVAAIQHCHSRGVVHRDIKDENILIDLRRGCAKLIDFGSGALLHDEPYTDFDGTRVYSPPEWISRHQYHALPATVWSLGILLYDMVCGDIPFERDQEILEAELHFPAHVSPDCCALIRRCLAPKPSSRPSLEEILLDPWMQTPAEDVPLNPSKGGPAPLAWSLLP
smiles,measurement,setting,value
CC(C)CN(C(=O)c1cccnc1)c1c2ccccc2c(=O)n2c1[nH]c1ccccc12,Activity,HT-29 [1],4.4%
same,Activity,[2],96%
same,Activity,[3],98%
same,Kd,[4],≥ 5 µM
same,Kd,[5],≥ 5 µM
same,Activity,SW-620 [6],Dose-dependent effect
same,Activity,HT-29 [7],80.3%
same,Kd,Activin receptor type-1B,≥ 5 µM
same,Activity,[8],84%
same,Kd,[9],≥ 5 µM
same,Kd,[10],≥ 5 µM
same,Activity,[11],93%
same,Activity,SW-620 [12],Dose-dependent effect
same,Activity,HT-29 [13],0.9%
same,Activity,[14],87%
same,Activity,[15],73%
same,Activity,[16],100%
same,Kd,Aurora kinase B,≥ 5 µM
same,Activity,[17],100%
same,inhibition,HT-29 [18],Active
same,Activity,[19],80%
same,Activity,HT-29 [20],37.2%
